Hep lipid drop: inhibitors of hepatocyte lipid droplet formation, primary screen, imaging, high-throughput imaging, BODIPY stain | 240,000 tested, 0.4% active | AID 1656, 2009 | inhibition, % at 6.5 µM | AML12 mouse hepatocytes, oleate lipid droplets;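 active = lipid droplet intensity inhibited by at least 50%, with more than 500 cells counted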
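Assay system: AML12 mouse liver cells | Compound: 6.5 µM single-point dosing | Schedule: Overnight exposure | Technique: Fluorescence imaging, 20x objective, two fields per well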
Arr AP2 block: inhibitors of beta-arrestin/AP2 binding, primary screen, biochemical, GPCR trafficking, flow cytometry; inhibition, % at 10 µM; 340,000 tested, 0.31% active; AID 504490, 2011; FITC-arrestin peptide / GST-AP2 beads; AP2 beta2 appendage carries R879A mutation; beta-arrestin 1 C-terminal peptide binding to AP2 beta2-adaptin appendage (human);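 active = inhibition above a set limit, near 3 SD of compounds lacking own fluorescence, cut at about 54% in these data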;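 note: plate controls were DMSO wells for no effect and 5 µM unlabelled arrestin peptide for full effect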
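Material – AP2 appendage R879A on GSH beads · Buffer or medium – PBS with 0.05% Tween 20 and 0.1% BSA · Probe or stimulus – fluorescein-tagged arrestin peptide at 50 nM final · Incubation – compound with beads 12 min RT, then probe 1 h RT · Detection – high-throughput flow cytometry of beads, ex 488, em 535 nm · Evaluation – percent response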
TAG inh: inhibitors of triacylglycerol accumulation, primary screen, cell-based, uHTS, fluorescence, H9c2. H9c2 cells, Nile Red lipid (TAG) fluorescence; cells loaded with 200 µM oleic acid. inhibition, % at 12.5 µM. 230,000 tested, 0.66% active;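 active = pattern-corrected inhibition of lipid staining of at least 50% with the nuclear-stain viability signal not falling by more than 50%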;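 note: 0% = DMSO wells and 100% = triacsin C control wells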
NTR1 agonist: agonists of human NTR1, primary screen, imaging, U2OS cells, beta-arrestin-GFP, high content; Neurotensin receptor type 1 (Homo sapiens), P30989; NTR1-U2OS beta-arrestin-GFP spot imaging, agonist mode; activation, % at 20 µM; 330,000 tested, 0.17% active; AID 493036, 2011;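 active = activation at or above 40% of the spot to cytoplasm intensity ratio, with at least 20 cells analyzed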;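 note: 0% = DMSO without peptide and 100% = 100 nM NTR1 peptide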
GRK2 aptamer HTS: compounds blocking aptamer binding on GRK2 – biochemical, human GRK2, bead flow cytometry, HTS, primary screen | Beta-adrenergic receptor kinase 1 (Homo sapiens), P25098 | FAM-aptamer displacement from GRK2 | inhibition of aptamer binding, % at 10 µM | 330,000 tested, 0.59% active | AID 488847, 2010;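 active = inhibition of aptamer binding above 40%, roughly 3 SD of noise, on plates passing a quality check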;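 note: median bead fluorescence of bound FAM aptamer so fluorescent compounds give negative values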
Target sequence (P25098 whole entry, looked up): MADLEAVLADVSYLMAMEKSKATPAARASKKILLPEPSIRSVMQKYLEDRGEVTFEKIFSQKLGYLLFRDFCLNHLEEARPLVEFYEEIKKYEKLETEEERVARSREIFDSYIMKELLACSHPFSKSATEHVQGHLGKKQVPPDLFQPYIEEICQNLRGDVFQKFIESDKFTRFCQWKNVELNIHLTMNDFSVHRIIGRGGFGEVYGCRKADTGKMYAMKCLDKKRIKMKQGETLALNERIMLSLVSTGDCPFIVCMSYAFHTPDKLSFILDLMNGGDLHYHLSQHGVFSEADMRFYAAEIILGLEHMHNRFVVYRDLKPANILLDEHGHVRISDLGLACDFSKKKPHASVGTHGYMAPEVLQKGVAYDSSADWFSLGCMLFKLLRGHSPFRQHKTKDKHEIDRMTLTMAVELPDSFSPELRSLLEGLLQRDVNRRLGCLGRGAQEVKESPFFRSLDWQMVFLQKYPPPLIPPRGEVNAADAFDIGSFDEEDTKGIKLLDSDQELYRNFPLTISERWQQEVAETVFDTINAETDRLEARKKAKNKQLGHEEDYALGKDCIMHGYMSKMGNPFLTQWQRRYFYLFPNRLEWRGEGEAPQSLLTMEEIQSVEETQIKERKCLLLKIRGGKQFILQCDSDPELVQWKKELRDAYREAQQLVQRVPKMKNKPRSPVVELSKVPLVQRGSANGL
Beta2AR agonist: beta2AR agonists driving receptor internalization, primary screen, cell-based, FAP fluorogen, flow cytometry | Beta-2 adrenergic receptor (Homo sapiens), P07550 | Am2.2-beta2AR cells | response, % (no concentration beside the values) | 340,000 tested, 0.43% active;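 active = response above a set limit, near 3 SD of response in nonfluorescent compounds, cut at about 42% in these data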
NTR1 ag conf: NTR1 agonists, single-dose retest, confirmation, imaging, U2OS cells, beta-arrestin-GFP, single concentration; shares compounds with NTR1 agonist; NTR1-U2OS beta-arrestin-GFP translocation imaging; activation, % at 20 µM; 480 tested, 38% active;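 active = mean activation at 20 µM of at least 40%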;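 note: 0% = DMSO without peptide and 100% = 100 nM NTR1 peptide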
The depositor's hits bear a star; . = no result given. Rows were chosen to be rich in hits. Some 2% of all compounds tested hit in one or more screens of this group.

SMILES	Hep lipid drop	Arr AP2 block	TAG inh	NTR1 agonist	GRK2 aptamer HTS	Beta2AR agonist	NTR1 ag conf
CCN1C(=O)/C(=C/N(C(C)=O)c2ccccc2)N(c2ccccc2)C1=S	-20.6	32.5	18.9	41.8*	0.0	-28.1	60.7*
COc1cc2c3nnc(-c4ccccc4)c-3cn(Cc3ccccc3F)c2cc1OC	-30.6	.	.	114.9*	0.0	.	90.1*
CCn1cc(C(=O)Nc2ccc(F)c(F)c2)cn1	7.3	11.8	.	0.6	5.0	16.8	.
O=C(COc1ccccc1)NCC(=O)N/N=C/c1ccc(O)cc1O	11.0	6.3	4.6	42.2*	0.0	3.8	39.8
COc1ccc(S(=O)(=O)Oc2ccc3c(c2)O/C(=C\c2cccnc2)C3=O)cc1	4.6	-0.4	.	43.4*	0.0	10.1	23.3
CCOC(=O)/C(=C\c1cccc(O)c1)c1nc2sc(C)c(C)c2c(=O)[nH]1	-36.3	-15.2	.	42.9*	1.0	11.7	50.6*
O=C1NC(=S)S/C1=C\c1ccc(SCc2ccco2)o1	15.4	25.7	.	.	0.0	0.6	.
Cc1ccc(Sc2c([N+](=O)[O-])c(=O)n(C)c3ccccc23)cc1	4.2	36.5	.	66.6*	0.0	17.7	72.7*
CCc1ccc2c(c1)/C(=C/C(=O)c1cccs1)C(=O)N2	.	-5.1	-4.4	41.6*	5.0	78.1*	56.9*
O=S(=O)(NCC(Nc1ccccc1)c1ccccc1)c1ccc(Cl)cc1 (configuration not stated)	-24.0	6.0	.	43.9*	0.0	31.8	7.5
CCc1ncc(CN2CCCC(C(=O)Nc3cccc(-c4ccc(F)cc4)c3)C2)cn1 (configuration not stated)	-2.0	39.2	2.9	0.9	0.0	-16.9	.
COc1cccc2c1-c1c(O)cccc1C2=O	0.4	-19.1	.	-0.4	0.0	-5.2	.
O=C1/C(=C/c2cccnc2)Oc2cc(OS(=O)(=O)c3ccccc3)ccc21	11.2	5.9	.	41.5*	2.0	31.3	21.5
O=C(CN(c1cccc(C(F)(F)F)c1)S(=O)(=O)c1ccc(Cl)c([N+](=O)[O-])c1)NCc1ccccc1	2.2	21.9	.	42.9*	0.0	-1.0	-0.2
COc1ccc(NC(=O)Cn2nc(C(=O)O)c3ccccc3c2=O)cc1OC	-4.1	9.1	.	-0.5	1.0	7.4	.
CC1=NOC(=O)/C1=C\c1ccc(-c2ccc(Cl)cc2Cl)o1	.	5.8	4.1	80.0*	.	99.2*	38.8
Cn1nccc1C(=O)N(CCN1CCCCC1)CC1CCCN(C2CCCC2)C1 (configuration not stated)	15.3	-5.1	0.0	-1.5	0.0	-6.9	.
CN(C)S(=O)(=O)c1ccc(NC(=O)c2ccncc2)cc1	5.4	28.6	0.5	0.6	0.0	-8.0	.
Oc1ccc(C[C@@H]2CNC(=S)N2CCCCC2CCCCC2)cc1	2.4	14.3	3.7	44.0*	0.0	-13.1	32.1
O=[N+]([O-])c1cccc(N(CC(O)CN2CCCCC2)S(=O)(=O)c2ccccc2)c1 (configuration not stated)	-9.0	1.0	.	-1.8	0.0	10.8	.
CCCCCn1c2c(c(=N)c3ccccc31)CCC2	9.0	-36.9	-6.6	3.4	0.0	-12.7	.
CCCCNC(=S)Nc1cc([N+](=O)[O-])ccc1C	-7.2	1.1	-41.0	1.8	0.0	-3.3	.
COc1ccc(NC(=O)C2(C)Cc3c(-c4ccccc4)ccnc3O2)cc1OC (configuration not stated)	.	.	-0.1	.	.	.	.
CCOC(=O)C1=C(COC(=O)CSc2ccc(C)cc2)NC(=O)NC1C (configuration not stated)	.	-8.0	-20.7	-1.8	1.0	-1.6	.
O=C(NC(=S)N1CCN(c2ccccc2)CC1)c1ccc(S(=O)(=O)N2CCOCC2)cc1	-0.9	6.5	3.2	0.5	3.0	3.3	.
SMILES	Hep lipid drop	Arr AP2 block	TAG inh	NTR1 agonist	GRK2 aptamer HTS	Beta2AR agonist	NTR1 ag conf
CCN(CC)S(=O)(=O)c1ccc(N2CCOCC2)c(NC(=O)COc2ccccc2C#N)c1	-7.4	-0.5	8.2	1.4	3.0	1.1	.
Cc1ccc(C(=O)Nc2nnc(NC(=S)Nc3ccccc3)s2)cc1	21.4	-7.6	33.1	72.9*	1.0	10.9	57.6*
CCCCCc1cc(=O)oc2c(C(CCN3CCCCC3)c3ccc(OC)cc3)c(OC)cc(OC)c12 (configuration not stated)	16.4	2.4	111.2*	48.3*	0.0	17.0	61.0*
CN(C)S(=O)(=O)c1ccc2c(c1)C(=NO)c1cc(S(=O)(=O)N(C)C)ccc1-2	7.1	-18.0	.	1.4	1.0	-1.4	.
Cc1ccccc1-n1c(=O)[nH]c(=O)c2c(N)c(C(=O)c3ccc(Cl)cc3)sc21	15.2	-2.6	.	40.2*	4.0	15.1	10.0
CCc1ccc2nc3nc(C)cc(C)c3c(N)c2c1	.	11.9	.	0.6	1.0	20.5	.
Cn1ccnc1Sc1cc(NCCCO)c([N+](=O)[O-])c2nonc12	9.0	13.1	-6.6	45.3*	2.0	46.5*	72.4*
Cc1cccc(NC(=O)CCS(=O)(=O)c2ccccc2)c1	1.0	-7.1	.	-0.5	0.0	-4.5	.
Cc1cccc2c1NC(=O)/C2=C\C(=O)c1cccs1	5.8	10.2	.	28.2	2.0	8.4	.
NS(=O)(=O)c1ccc(N2N=C(c3ccc(Br)cc3)CC2c2ccc(F)cc2)cc1 (configuration not stated)	-18.2	-8.8	5.2	42.0*	3.0	10.8	42.3*
COc1ccccc1CNC(=O)CN1C(=O)NC(C)(c2ccc(C)cc2)C1=O (configuration not stated)	24.9	-6.0	.	47.0*	6.0	14.4	-1.8
O=C(/C=C/c1cccc(Cl)c1)c1nc2ccccc2[nH]1	.	-1.7	14.5	42.4*	5.0	36.5	72.2*
CC/C(C)=N\Nc1nc(-c2cc3cc(OC)ccc3oc2=O)cs1	1.2	6.1	12.7	5.5	0.0	6.3	.
C/C(=N\NC(=O)c1ccc(C)cc1C)c1ccc2c(c1)Nc1ccccc1S2	-1.0	15.1	.	42.8*	0.0	5.6	33.3
